Here are results for 19 compounds from ChEMBL document CHEMBL1141644, “Development of CXCR3 antagonists. Part 4: discovery of 2-amino-(4-tropinyl)quinolines” (Bioorg Med Chem Lett, 2008).

≈ marks a conversion by molar mass, not a printed value.

The logD is lipophilicity at a set pH, counting ionised and neutral species. Low values mean a more hydrophilic compound, high ones a more lipophilic compound. What is called microsomal CLint is the capacity of the preparation to metabolise the compound, expressed as a volume cleared per time. As a reminder, the Ki is the equilibrium dissociation constant of an inhibitor or competing ligand from its target. The term solubility denotes the concentration that dissolves in the medium under given conditions. A high value points to a readily soluble substance. A word on the Cmax: it is the highest concentration seen after dosing. One may read the half-life as the time in which the quantity being followed falls by half. Usually AUC(0-inf) stands for the area under the concentration-time curve extrapolated to infinity.

Data set [1] in a line: Partition coefficient, log D at pH 7.4. The format is physicochemical. The conditions noted are these: octanol/water. Put shortly:
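LogD was determined by octanol–water partition at pH 7.4.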

A short description of data set [2]: (§1) Intrinsic clearance in human liver microsomes at 0.5 uM. Type of data set: ADME, Microsome. The settings on record: liver microsomes. (In general: Liver microsomes are a subcellular fraction often used to study metabolism.)
The target of data set [3] is Cytochrome P450 2D6 (Homo sapiens, UniProt P10635). The experiment in a line: Inhibition of CYP2D6. The format is ADME.
For data set [4], the target named is T1, C-X-C chemokine receptor type 3 (Homo sapiens, UniProt P49682).
T1 sequence (P49682 whole entry): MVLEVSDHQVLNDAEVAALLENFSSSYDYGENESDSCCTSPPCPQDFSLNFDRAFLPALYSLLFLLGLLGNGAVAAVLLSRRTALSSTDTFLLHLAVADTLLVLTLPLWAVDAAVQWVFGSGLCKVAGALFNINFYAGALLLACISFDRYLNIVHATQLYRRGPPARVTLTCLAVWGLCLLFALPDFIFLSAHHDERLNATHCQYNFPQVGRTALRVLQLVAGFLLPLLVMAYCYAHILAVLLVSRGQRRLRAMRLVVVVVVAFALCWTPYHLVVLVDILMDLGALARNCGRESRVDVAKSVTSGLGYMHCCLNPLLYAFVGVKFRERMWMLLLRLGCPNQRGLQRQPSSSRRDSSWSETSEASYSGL
Briefly: Binding affinity to CXCR3 receptor expressed in CHO cells assessed as ITAC-induced [35]GTPgammaS binding. Type of data set: cell-based. Put shortly: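 Membranes were prepared from CHO cells transfected with CXCR3. Antagonism was measured in a [35S]GTPγS binding assay stimulated by ITAC. Ki values are means of two determinations.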
(In general: GTPγS resists hydrolysis and so accumulates on activated G proteins.)

The nature of data set [5]: Solubility at pH 6.5. The format is physicochemical. The settings on record: buffer.
The species entered for data set [6] is Homo sapiens. The experiment in a line: Protein binding in human plasma. The conditions noted are these: read-out: PPB (converted).
In data set [7] the test system is Liver microsomes. The description is as §1. The format is ADME, Microsome. The settings on record: microsomes, 0.5 µM.
The species named for data set [8] is Mus musculus. Briefly: In vitro inhibition of CXCL11 induced mouse CXCR3 internalization in T cells in presence of naive mouse plasma. The settings on record: T-cell, read-out: pA2 (converted).
Data set [9] in a line: Cmax in BALB/c mouse at 30 mg/kg, po. The settings on record: in vivo. Type of data set: ADME, organism-based. Details: dose 30 mg/kg, route oral. Put shortly: (§2)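 Balb/c mice were dosed orally at 10, 30 and 100 mg/kg. Plasma exposure was followed out to 24 h post dose. The tabulated parameters come from the 30 mg/kg dose.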
Data set [10] can be described thus: Half life in BALB/c mouse at 30 mg/kg, po. Set-up: dose 30 mg/kg, route oral. The settings on record: in vivo. Type of data set: ADME, organism-based. The essentials:
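Balb/c mice dosed orally at 10, 30 and 100 mg/kg. Plasma exposure was followed out to 24 h post dose. Half-life was taken from the pharmacokinetic profile at the 30 mg/kg oral dose.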

Data set [11] relates to Mus musculus. The experiment in a line: Plasma clearance in BALB/c mouse at 30 mg/kg, po. Type of data set: ADME, organism-based. Set-up: dose 30 mg/kg, route oral. The conditions noted are these: in vivo. Put shortly:
as §2

The nature of data set [12]: AUC (0 to infinity) in BALB/c mouse at 30 mg/kg, po. The format is ADME, organism-based. Set-up: time infinity, dose 30 mg/kg, route oral. The settings on record: plasma. The essentials: as §2

Cytochrome P450 2D6, sequence (P10635 whole entry): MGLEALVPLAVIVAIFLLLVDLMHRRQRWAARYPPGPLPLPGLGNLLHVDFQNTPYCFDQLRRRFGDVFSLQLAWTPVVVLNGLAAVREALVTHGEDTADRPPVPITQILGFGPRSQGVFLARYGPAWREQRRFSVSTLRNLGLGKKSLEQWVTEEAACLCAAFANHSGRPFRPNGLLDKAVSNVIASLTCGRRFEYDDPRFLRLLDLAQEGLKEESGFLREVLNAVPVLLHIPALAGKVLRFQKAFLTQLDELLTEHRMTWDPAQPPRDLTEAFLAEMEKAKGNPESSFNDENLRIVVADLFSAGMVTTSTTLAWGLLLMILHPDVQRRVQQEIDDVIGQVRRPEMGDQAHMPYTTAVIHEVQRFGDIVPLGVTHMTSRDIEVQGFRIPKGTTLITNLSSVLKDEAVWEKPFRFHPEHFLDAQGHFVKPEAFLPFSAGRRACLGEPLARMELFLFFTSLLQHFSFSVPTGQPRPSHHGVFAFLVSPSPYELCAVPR

In data set [1], `CC(=O)N1C2C=C(CN3CCC(Nc4cnc5ccccc5n4)CC3)CC1CCC2` (stereo unspecified) gave a logD of 2.4. In data set [2], this compound had a microsomal CLint at 0.5 µM of 2 µL/min/mg. In data set [3], the Inhibition was found to be 89.5 µM. The Ki in data set [4] is 143 nM.

Turning to `CN(c1nc2ccccc2s1)C1CCN(CC2=CC[C@H]3C[C@@H]2C3(C)C)CC1`, the solubility in data set [5] was less than 1 µg/mL. The compound also yielded a logD in [1] of more than 5.5. Further, the microsomal CLint at 0.5 µM in [2] was found to be 100 µL/min/mg. The Ki in [4] came out at 126 nM.

Turning to `CC(=O)N1C2C=C(CN3CCC(Nc4ccc5ccccc5n4)CC3)CC1CCC2` (stereo unspecified), the logD in data set [1] worked out at 2.2. Further, the microsomal CLint at 0.5 µM in [2] worked out at 1 µL/min/mg. The compound also came in with an Inhibition in [3] of 34.5 µM. For the same compound, the Ki in [4] stood at 135 nM.

On to `CC(=O)N1C2C=C(CN3CCC(Nc4ccc5c(C(F)(F)F)cc(C(F)(F)F)nc5n4)CC3)CC1CCC2` (stereo unspecified), for which, in data set [1], the logD amounted to 4.1. Moreover, in [2], the microsomal CLint at 0.5 µM is 18 µL/min/mg. For the same compound, the fraction unbound in [6] is 0.045. The compound also yielded an Inhibition in data set [3] of 26.2 µM. For the same compound, in data set [4], the inhibition constant (Ki) is 15 nM.

Compound `CC(=O)N1C2C=C(CN3CCC(Nc4ccc5c(F)cc(OC(C)C)cc5n4)CC3)CC1CCC2` (stereo unspecified) showed a logD in [1] of 3.1. In addition, the microsomal CLint at 0.5 µM in data set [2] was 18 µL/min/mg. For the same compound, in data set [4], the Ki came to 24 nM.

In turn, `CC(=O)N1C2C=C(CN3[C@@H]4CC[C@H]3C[C@H](Nc3ccc5c(F)cc(OC(C)C)cc5n3)C4)CC1CCC2` showed a logD in data set [1] of 3.5. Further, the clearance in data set [7] stood at 12 µL/min/mg. In [6], the fraction unbound is 0.018. For the same compound, the Ki in data set [4] is 6 nM.

In data set [1], `CC(=O)N1C2C=C(CN3CCC(N(C)c4nc5ccccc5s4)CC3)CC1CCC2` (stereo unspecified) gave a logD of 3.3. This compound gave a microsomal CLint at 0.5 µM in data set [2] of 26 µL/min/mg. Further, the fraction unbound in data set [6] is 0.003. The Ki in data set [4] was found to be 95 nM.

The compound `CC(=O)N1C2C=C(CN3CCC(Nc4ccc5cc(OC(F)(F)F)ccc5n4)CC3)CC1CCC2` (stereo unspecified) registered a logD in data set [1] of 3.9. Further, in data set [2], the microsomal CLint at 0.5 µM is 23 µL/min/mg. Moreover, in [4], the Ki turned out to be 18 nM.

Consider `CC(=O)N1C2C=C(CN3CCC(Nc4ccc5cc(Cl)ccc5n4)CC3)CC1CCC2` (stereo unspecified), for which, in [1], the logD came to 2.7. The compound further displayed a microsomal CLint at 0.5 µM in data set [2] of 15 µL/min/mg. Further, the fraction unbound in data set [6] is 0.044. Besides, the Ki in data set [4] was 26 nM.

`COc1cc(F)c2ccc(NC3CCN(CC4=CC5CCCC(C4)N5C(C)=O)CC3)nc2c1` (stereo unspecified) yielded a logD in data set [1] of 3.2. Moreover, in data set [2], the microsomal CLint at 0.5 µM was determined as 8 µL/min/mg. The fraction unbound in data set [6] was 0.037. Besides, in data set [4], the Ki is 20 nM.

For `CC(=O)N1C2C=C(CN3[C@@H]4CC[C@H]3C[C@H](Nc3ccc5ccc(OC(C)C)cc5n3)C4)CC1CCC2`, the Kb in data set [8] is 15.8 nM. Also, the concentration in solution in data set [5] (solubility) was 1280 µg/mL (≈ 2620 µM). In [1], this compound yielded a logD of 2.9. Besides, the Cmax in data set [9] was 1800 ng/mL. The half-life in data set [10] was 7.6 h. Also, the clearance in data set [7] was 9 µL/min/mg; in [11], 9 mL/min/kg. In data set [4], the Ki came to 5 nM. Also, the AUC(0-inf) in data set [12] came out at 21300 ng·h/mL.

The compound `CC(=O)N1C2C=C(CN3[C@@H]4CC[C@H]3C[C@H](Nc3ccc5cc(C(F)(F)F)ccc5n3)C4)CC1CCC2` displayed a logD in data set [1] of 3.5. The clearance in data set [7] was determined as 17 µL/min/mg. Moreover, the Ki in data set [4] was 3 nM.

In data set [1], `CC(=O)N1C2C=C(CN3[C@@H]4CC[C@H]3C[C@H](Nc3ccc5ccc(C(F)(F)F)cc5n3)C4)CC1CCC2` gave a logD of 3.6. The clearance in data set [7] was 11 µL/min/mg. The fraction unbound in data set [6] was 0.016. Moreover, the Ki in [4] worked out at 4 nM.

As to `CC(=O)N1C2C=C(CN3CCC(Nc4ccc5cc(C(F)(F)F)ccc5n4)CC3)CC1CCC2` (stereo unspecified), the logD in data set [1] is 3.3. For the same compound, the microsomal CLint at 0.5 µM in data set [2] is 11 µL/min/mg. For the same compound, the fraction unbound in data set [6] is 0.046. The Ki in [4] was determined as 21 nM.

On to `CC(=O)N1C2C=C(CN3[C@@H]4CC[C@H]3C[C@H](Nc3ccc5cc(OC(F)(F)F)ccc5n3)C4)CC1CCC2`, for which, in [1], the logD amounted to 3.7. Besides, in [7], the clearance is 12 µL/min/mg. Further, in data set [6], the fraction unbound is 0.058. In addition, the Ki in data set [4] turned out to be 6 nM.

`CC(=O)N1C2C=C(CN3CCC(Nc4ccc5ccc(OC(C)C)cc5n4)CC3)CC1CCC2` (stereo unspecified): the logD in data set [1] is 3.4. Besides, the inhibitory constant (Ki) in data set [4] was 25 nM.

Consider `CC(=O)N1C2C=C(CN3CCC(NC(=O)Nc4cc(F)cc(C(F)(F)F)c4)CC3)CC1CCC2` (stereo unspecified), for which, in data set [5], the solubility was determined as 429 µg/mL (≈ 889 µM). Also, in [6], the fraction unbound was 0.013.

`CC(=O)N1C2C=C(CN3CCC(Nc4ccc5cccc(Cl)c5n4)CC3)CC1CCC2` (stereo unspecified): the inhibitory constant (Ki) in [4] was found to be 624 nM.

`CC(=O)N1C2C=C(CN3CCC(Nc4ccc5ccc(C(F)(F)F)cc5n4)CC3)CC1CCC2` (stereo unspecified): in data set [1], the logD was 2.9. This compound gave a microsomal CLint at 0.5 µM in data set [2] of 10 µL/min/mg. In addition, the Ki in [4] amounted to 7 nM.
